# How the values were obtained:
# Assay type in all cases: functional
# CCRF-CEM = assay: Growth inhibition of human CCRF-CEM cells at 10 uM after 48 hrs by coulter counter method; settings: read-out: GI
# Procedure, shortened: (§1)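 Single high-dose NCI 60-cell-line panel screen across nine tumor subpanels. Test solutions (0.2 mL) were added in duplicate to wells holding 1.8 mL of culture at 6 × 10⁴ cells/mL. Controls got PBS and DMSO at identical dilutions. Incubation was 48 h at 37 °C in humidified 5% CO₂. Cells were diluted 10-fold in saline, Coulter-counted and dilution-corrected. Results were expressed as percent growth inhibition versus control.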
# HL-60(TB) = assay: Growth inhibition of human HL-60(TB) cells at 10 uM after 48 hrs by coulter counter method; settings: HL-60, 48 h, read-out: GI
# Procedure, shortened: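 Part of the NCI 60-cell-line single-high-dose panel. Cells were seeded at 6 × 10⁴ cells/mL with test solution in duplicate wells, alongside PBS/DMSO controls at identical dilutions. Plates were held 48 h at 37 °C in a humidified 5% CO₂ incubator. Cells were then diluted 10-fold in saline and counted by Coulter counter, with counts corrected for dilution. Results are percent growth of treated cells, reported as GI %.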
# K562 = assay: Growth inhibition of human K562 cells at 10 uM after 48 hrs by coulter counter method; settings: K562, 48 h, read-out: GI; procedure, shortened: as §1
# MOLT-4 = assay: Growth inhibition of human MOLT4 cells at 10 uM after 48 hrs by coulter counter method; settings: MOLT-4, 48 h, read-out: GI; procedure, shortened: as §1
# SR = assay: Growth inhibition of human SR cells at 10 uM after 48 hrs by coulter counter method; settings: read-out: GI; procedure, shortened: as §1
# A549 = assay: Growth inhibition of human A549 cells at 10 uM after 48 hrs by coulter counter method; settings: A549, 48 h, read-out: GI; procedure, shortened: as §1
# HOP-92 = assay: Growth inhibition of human HOP92 cells at 10 uM after 48 hrs by coulter counter method; settings: HOP-92, 48 h, read-out: GI; procedure, shortened: as §1
# NCI-H226 = assay: Growth inhibition of human NCI-H226 cells at 10 uM after 48 hrs by coulter counter method; settings: NCI-H226, 48 h, read-out: GI; procedure, shortened: as §1
# NCI-H23 = assay: Growth inhibition of human NCI-H23 cells at 10 uM after 48 hrs by coulter counter method; settings: NCI-H23, 48 h, read-out: GI; procedure, shortened: as §1
# NCI-H522 = assay: Growth inhibition of human NCI-H522 cells at 10 uM after 48 hrs by coulter counter method; settings: NCI-H522, 48 h, read-out: GI; procedure, shortened: as §1
# COLO 205 = assay: Growth inhibition of human COLO205 cells at 10 uM after 48 hrs by coulter counter method; settings: COLO 205, 48 h, read-out: GI; procedure, shortened: as §1
# HCT-116 = assay: Growth inhibition of human HCT116 cells at 10 uM after 48 hrs by coulter counter method; settings: HCT-116, 48 h, read-out: GI; procedure, shortened: as §1
# HT-29 = assay: Growth inhibition of human HT-29 cells at 10 uM after 48 hrs by coulter counter method; settings: HT-29, 48 h, read-out: GI; procedure, shortened: as §1
# KM12 = assay: Growth inhibition of human KM12 cells at 10 uM after 48 hrs by coulter counter method; settings: KM12, 48 h, read-out: GI; procedure, shortened: as §1
# SF-268 = assay: Growth inhibition of human SF268 cells at 10 uM after 48 hrs by coulter counter method; settings: SF-268, 48 h, read-out: GI; procedure, shortened: as §1
# SF-539 = assay: Growth inhibition of human SF539 cells at 10 uM after 48 hrs by coulter counter method; settings: SF-539, 48 h, read-out: GI; procedure, shortened: as §1
# SNB-75 = assay: Growth inhibition of human SNB75 cells at 10 uM after 48 hrs by coulter counter method; settings: SNB-75, 48 h, read-out: GI; procedure, shortened: as §1
# U-251 = assay: Growth inhibition of human U251 cells at 10 uM after 48 hrs by coulter counter method; settings: U-251, 48 h, read-out: GI; procedure, shortened: as §1
# M14 = assay: Growth inhibition of human M14 cells at 10 uM after 48 hrs by coulter counter method; settings: M14, 48 h, read-out: GI; procedure, shortened: as §1
# SK-MEL-2 = assay: Growth inhibition of human SK-MEL-2 cells at 10 uM after 48 hrs by coulter counter method; settings: SK-MEL-2, 48 h, read-out: GI; procedure, shortened: as §1
# SK-MEL-28 = assay: Growth inhibition of human SK-MEL-28 cells at 10 uM after 48 hrs by coulter counter method; settings: SK-MEL-28, 48 h, read-out: GI; procedure, shortened: as §1
# UACC-62 = assay: Growth inhibition of human UACC62 cells at 10 uM after 48 hrs by coulter counter method; settings: UACC-62, 48 h, read-out: GI; procedure, shortened: as §1
# IGROV-1 = assay: Growth inhibition of human IGROV1 cells at 10 uM after 48 hrs by coulter counter method; settings: IGROV-1, 48 h, read-out: GI; procedure, shortened: as §1
# OVCAR-4 = assay: Growth inhibition of human OVCAR4 cells at 10 uM after 48 hrs by coulter counter method; settings: OVCAR-4, 48 h, read-out: GI; procedure, shortened: as §1
# OVCAR-8 = assay: Growth inhibition of human OVCAR8 cells at 10 uM after 48 hrs by coulter counter method; settings: OVCAR-8, 48 h, read-out: GI; procedure, shortened: as §1
# SK-OV-3 = assay: Growth inhibition of human SKOV3 cells at 10 uM after 48 hrs by coulter counter method; settings: SK-OV-3, 48 h, read-out: GI; procedure, shortened: as §1
# 786-0 = assay: Growth inhibition of human 786-0 cells at 10 uM after 48 hrs by coulter counter method; settings: 786-0, 48 h, read-out: GI; procedure, shortened: as §1
# CAKI-1 = assay: Growth inhibition of human Caki1 cells at 10 uM after 48 hrs by coulter counter method; settings: CAKI-1, 48 h, read-out: GI; procedure, shortened: as §1
# SN12C = assay: Growth inhibition of human SN12C cells at 10 uM after 48 hrs by coulter counter method; settings: read-out: GI; procedure, shortened: as §1
# UO-31 = assay: Growth inhibition of human UO31 cells at 10 uM after 48 hrs by coulter counter method; settings: UO-31, 48 h, read-out: GI; procedure, shortened: as §1
# PC-3 = assay: Growth inhibition of human PC3 cells at 10 uM after 48 hrs by coulter counter method; settings: PC-3, 48 h, read-out: GI; procedure, shortened: as §1
# MCF7 = assay: Growth inhibition of human MCF7 cells at 10 uM after 48 hrs by coulter counter method; settings: MCF7, 48 h, read-out: GI; procedure, shortened: as §1
# MDA-MB-231 = assay: Growth inhibition of human MDA-MB-231 cells at 10 uM after 48 hrs by coulter counter method; settings: MDA-MB-231, 48 h, read-out: GI; procedure, shortened: as §1
# [1] = Growth inhibition of human Hs 578T cells at 10 uM after 48 hrs by coulter counter method; settings: read-out: GI; procedure, shortened: as §1
# BT-549 = assay: Growth inhibition of human BT549 cells at 10 uM after 48 hrs by coulter counter method; settings: BT-549, 48 h, read-out: GI; procedure, shortened: as §1
# T47D = assay: Growth inhibition of human T47D cells at 10 uM after 48 hrs by coulter counter method; settings: read-out: GI; procedure, shortened: as §1
# MDA-MB-468 = assay: Growth inhibition of human MDA-MB-468 cells at 10 uM after 48 hrs by coulter counter method; settings: MDA-MB-468, 48 h, read-out: GI; procedure, shortened: as §1
smiles,measurement,setting,value
COc1ccc(C2NC(=O)Nc3ccc(CNc4ccccn4)cc32)cc1 (centres undefined),inhibition of growth at 10 µM,CCRF-CEM,30%
same,inhibition of growth at 10 µM,HL-60(TB),30%
same,inhibition of growth at 10 µM,K562,30%
same,inhibition of growth at 10 µM,MOLT-4,30%
same,inhibition of growth at 10 µM,SR,30%
same,inhibition of growth at 10 µM,A549,30%
same,inhibition of growth at 10 µM,HOP-92,30%
same,inhibition of growth at 10 µM,NCI-H226,30%
same,inhibition of growth at 10 µM,NCI-H23,30%
same,inhibition of growth at 10 µM,NCI-H522,30%
same,inhibition of growth at 10 µM,COLO 205,30%
same,inhibition of growth at 10 µM,HCT-116,36.8%
same,inhibition of growth at 10 µM,HT-29,30%
same,inhibition of growth at 10 µM,KM12,30%
same,inhibition of growth at 10 µM,SF-268,30%
same,inhibition of growth at 10 µM,SF-539,30%
same,inhibition of growth at 10 µM,SNB-75,30%
same,inhibition of growth at 10 µM,U-251,30%
same,inhibition of growth at 10 µM,M14,30%
same,inhibition of growth at 10 µM,SK-MEL-2,30%
same,inhibition of growth at 10 µM,SK-MEL-28,30%
same,inhibition of growth at 10 µM,UACC-62,30%
same,inhibition of growth at 10 µM,IGROV-1,30%
same,inhibition of growth at 10 µM,OVCAR-4,30%
same,inhibition of growth at 10 µM,OVCAR-8,30%
same,inhibition of growth at 10 µM,SK-OV-3,30%
same,inhibition of growth at 10 µM,786-0,30%
same,inhibition of growth at 10 µM,CAKI-1,30%
same,inhibition of growth at 10 µM,SN12C,30%
same,inhibition of growth at 10 µM,UO-31,30%
same,inhibition of growth at 10 µM,PC-3,30%
same,inhibition of growth at 10 µM,MCF7,30%
same,inhibition of growth at 10 µM,MDA-MB-231,30.2%
same,inhibition of growth at 10 µM,[1],30%
same,inhibition of growth at 10 µM,BT-549,30%
same,inhibition of growth at 10 µM,T47D,33.1%
same,inhibition of growth at 10 µM,MDA-MB-468,30%
NS(=O)(=O)c1ccc(Nc2nc3ccccc3c(=O)n2-c2ccc(Cl)cc2)cc1,inhibition of growth at 10 µM,CCRF-CEM,30%
same,inhibition of growth at 10 µM,HL-60(TB),30%
same,inhibition of growth at 10 µM,K562,34.3%
same,inhibition of growth at 10 µM,MOLT-4,38.1%
same,inhibition of growth at 10 µM,SR,30.2%
same,inhibition of growth at 10 µM,A549,30%
same,inhibition of growth at 10 µM,HOP-92,30%
same,inhibition of growth at 10 µM,NCI-H226,30%
same,inhibition of growth at 10 µM,NCI-H23,30%
same,inhibition of growth at 10 µM,NCI-H522,30%
same,inhibition of growth at 10 µM,COLO 205,30%
same,inhibition of growth at 10 µM,HCT-116,33.6%
same,inhibition of growth at 10 µM,HT-29,30%
same,inhibition of growth at 10 µM,KM12,30%
same,inhibition of growth at 10 µM,SF-268,30%
same,inhibition of growth at 10 µM,SF-539,30%
same,inhibition of growth at 10 µM,SNB-75,30%
same,inhibition of growth at 10 µM,U-251,30%
same,inhibition of growth at 10 µM,M14,30%
same,inhibition of growth at 10 µM,SK-MEL-2,30%
same,inhibition of growth at 10 µM,SK-MEL-28,30%
same,inhibition of growth at 10 µM,UACC-62,30%
same,inhibition of growth at 10 µM,IGROV-1,30%
same,inhibition of growth at 10 µM,OVCAR-4,30%
same,inhibition of growth at 10 µM,OVCAR-8,30%
same,inhibition of growth at 10 µM,SK-OV-3,30%
same,inhibition of growth at 10 µM,786-0,30%
same,inhibition of growth at 10 µM,CAKI-1,30%
same,inhibition of growth at 10 µM,SN12C,30%
same,inhibition of growth at 10 µM,UO-31,30%
same,inhibition of growth at 10 µM,PC-3,30%
same,inhibition of growth at 10 µM,MCF7,30%
same,inhibition of growth at 10 µM,MDA-MB-231,30%
same,inhibition of growth at 10 µM,[1],30%
same,inhibition of growth at 10 µM,BT-549,30%
same,inhibition of growth at 10 µM,T47D,30%
same,inhibition of growth at 10 µM,MDA-MB-468,30%
